Results on 7 compounds are retold here after ChEMBL document CHEMBL1250520, “Antitumor agents. 280. Multidrug resistance-selective desmosdumotin B analogues” (2010).

Calls of active or inactive are those of the source. The rule behind the calls is not given here.

In one experiment the test system is KB. Kind of experiment: Anticancer activity against human KB cells after 3 days by SRB assay. To be noted: 72 h, read-out: ED50 (the source's name). The class given is functional. The essentials: (§1)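 Cells seeded at 1500–7500 per well, compounds added from DMSO-diluted stock, grown 3 days in RPMI-1640 with 25mM HEPES, 0.25% sodium bicarbonate, 10% FBS and kanamycin. Attached cells fixed in cold 50% TCA, stained with 0.4% sulforhodamine B, absorbance read at 562 nm after dye solubilization. ED50 is the 50% growth-reduction concentration, averaged from at least three independent determinations.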
In general terms: In SRB staining, fixed cells bind dye roughly in proportion to their protein.

Experiment [1] in a line: Anticancer activity against human KBVIN cells after 3 days by SRB assay. It counts as functional. The following applies: 72 h, read-out: ED50 (the source's name). In short, it runs like this: as §1
Experiment [2] in a line: Selectivity ratio of ED50 for human KB cells to ED50 for human KBVIN cells. It counts as functional. The essentials:
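Ratio of KB ED50 to KB-VIN ED50. Both values come from a 3-day sulforhodamine B assay with absorbance read at 562 nm. Cells were seeded at 1500–7500 per well and dosed from DMSO-diluted stock. Each ED50 is the mean of at least three independent determinations.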

Experiment [3] can be described thus: Anticancer activity against human Hep3B cells after 3 days by SRB assay. The class given is functional, Hep 3B2. The following applies: 72 h.
Experiment [4] is described as follows: Anticancer activity against vincristine-resistant human Hep3B cells after 3 days by SRB assay. The class given is functional, Hep 3B2. To be noted: 72 h.
In another experiment the test system is Hep 3B2. Kind of experiment: Selectivity ratio of GI50 for human Hep3B cells to ED50 vincristine-resistant Hep3B cells. The class given is functional.
The subject of experiment [5] is KBVIN. Kind of experiment: Inhibition of Pgp efflux pump in human KBVIN cells by calcein AM assay. The class given is cell-based. The essentials: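 KB-VIN cells, 10,000 per well, were grown 24 h in RPMI-1640 with 5% FBS. They were preincubated with compounds for 30 min at 37°C, then given fresh medium with 1 µM calcein-AM plus compounds for 30 min at 37°C in the dark. After cold PBS wash and hypotonic Tris-HCl lysis, fluorescence was read at Ex 494/Em 517 nm. Data pooled from two or more independent experiments.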

Experiment [6] concerns KBVIN. Kind of experiment: Induction of apoptosis in human KBVIN cells assessed as DNA fragmentation after 1 days by ELISA. It counts as functional, cell-based. The essentials: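 Apoptosis in KB-VIN cells, including co-treatment with verapamil, read out by a Cell Death Detection ELISA PLUS kit.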

The GI50 is the concentration giving 50% growth inhibition. The low end stands for more potent growth inhibition, the high end for less potent growth inhibition. Regarding `CCC1=C(O)c2c(oc(-c3ccccc3)cc2=O)C(CC)(CC)C1=O` [6,8,8-TRIETHYL DESMOSDUMOTIN B], the EC50 in the experiment on KB is more than 237 µM; in experiment [1] it was 1.07 µM. Moreover, the “Ratio ED50” value in experiment [2] is more than 221. Further, the GI50 in experiment [3] was determined as 47.6 µM; in experiment [4] it was 1.57 µM. In addition, in the experiment on Hep 3B2, the RatioGI50 is reported as 30. Further, the inhibition entry with KBVIN [5] is “inactive”. For the same compound, the result in the experiment with KBVIN [6] was Active.
`CCC1=C(O)c2c(oc(-c3ccc(CC)cc3)cc2=O)C(CC)(CC)C1=O` [6,8,8-TRIETHYL-4-ETHYL DESMOSDUMOTIN B]: the EC50 came to 21.9 µM with KB and 0.07 µM in experiment [1]. For the same compound, the “Ratio ED50” value in experiment [2] came out at 320. Moreover, the concentration for 50% growth inhibition (GI50) in experiment [3] stood at 6.09 µM; in experiment [4] it was 0.72 µM. Moreover, in the experiment on Hep 3B2, the RatioGI50 was 8.5. The inhibition result with KBVIN [5] was “Active”.
On to `CC(=O)O[C@H]1C(=O)[C@@]2(C)[C@H]([C@H](OC(=O)c3ccccc3)[C@]3(O)C[C@H](OC(=O)[C@H](O)[C@@H](NC(=O)c4ccccc4)c4ccccc4)C(C)=C1C3(C)C)[C@]1(OC(C)=O)CO[C@@H]1C[C@@H]2O` [PACLITAXEL], for which the figures for the concentration for 50% growth inhibition (GI50) in experiment [3] and in experiment [4] were 0.0004 µM and 16.2 µM, respectively.
As for `CCC1=C(O)c2c(oc(-c3ccc(C)cc3)cc2=O)C(CC)(CC)C1=O` [6,8,8-TRIETHYL-4-METHYL DESMOSDUMOTIN B], the EC50 in the experiment on KB came to 39.2 µM; in experiment [1], 0.08 µM. The “Ratio ED50” value in experiment [2] is on record as 460. Moreover, the figures for the GI50 in experiment [3] and in experiment [4] were 7.31 µM and 0.35 µM, respectively. In the experiment with Hep 3B2, the RatioGI50 was found to be 21. Further, the inhibition entry in the experiment on KBVIN [5] was “Active”.
`CCC1=C(O)c2c(oc(-c3ccc(OC)c(C)c3C)cc2=O)C(CC)(CC)C1=O`: the results for the EC50 (with KB; in experiment [1]) were 5.43 µM and 0.28 µM, respectively. Also, the “Ratio ED50” value in experiment [2] is listed as 20.
The corresponding values for `CCC1=C(O)c2c(oc(-c3cc(C)c(O)c(C)c3)cc2=O)C(CC)(CC)C1=O` are 18.3 µM, 8.9 µM and 2.
As to `CC[C@]1(O)C[C@H]2CN(CCc3c([nH]c4ccccc34)[C@@](C(=O)OC)(c3cc4c(cc3OC)N(C=O)[C@H]3[C@@](O)(C(=O)OC)[C@H](OC(C)=O)[C@]5(CC)C=CCN6CC[C@]43[C@@H]65)C2)C1` [VINCRISTINE], the values for the concentration for 50% growth inhibition (GI50) in experiment [3] and in experiment [4] were 0.0029 µM and 6.86 µM, respectively.
